# Data reported in PubChem BioAssay.
# Calls of active or inactive are those of the source.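 Rule for the calls, unless noted: active = fluorescence slope after compound addition differing from the mean of all tested samples at 99.7% confidence, mostly higher but some lower; inactive = the rest.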
# Columns and labels:
# [1] = inhibitors of TNFa-induced NFkB p65 translocation, primary screen, imaging, HUVEC, MLSMR starter and 10KST1 sets (AID 438;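 active = inhibition above 20% together with a positive visual image hit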;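 note: compound added about 3h40 before a 20 min TNFalpha stimulation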;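 for inhibition: signal is the nuclear over cytoplasmic p65 intensity ratio per well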); conditions: HUVEC TNFa-induced p65 nuclear translocation; cell count: measured here: nuclei count (cytotoxicity indicator), at 2.08 µM; inhibition: at 2 µM, stronger effect = higher value, 0% TNFa-plus-vehicle, 100% no-TNFa wells
# [2] = endothelial E-selectin expression blockers – imaging, HUVEC, immunofluorescence, MLSMR starter and 10KST1 sets, primary screen (AID 487;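 active = visually confirmed hit in the image check and inhibition above 20%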;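 for inhibition: signal is fraction of cell area covered by stained E-selectin grains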;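 for nuclei count: 100% = median nuclei count of all wells on the same plate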); conditions: HUVEC TNFalpha-induced E-selectin immunofluorescence imaging, at 2 µM; inhibition: stronger effect = higher value; nuclei count: measured here: cell number, toxicity
# [3] = Primary imaging screen for DUSP6 inhibitors that restore phospho-Erk in transfected HeLa cells, chemical complementation (AID 609;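 active = compounds giving at least 50% inhibition in the cell-based MKP-3 phosphatase rescue imaging test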;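 for inhibition: phospho-Erk level distribution per well compared with pooled transfected vehicle control wells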); conditions: HeLa MKP-3 transfected, phospho-Erk imaging KS statistic, at 10 µM, cells stimulated with TPA for 15 min
# [4] = target: Dual specificity protein phosphatase 6 (Homo sapiens) (UniProt Q16828); assay: as above; conditions: HeLa MKP-3 transfected, phospho-Erk imaging KS statistic; at 10 µM; stronger effect = higher value; cells stimulated with TPA for 15 min
# Dual specificity protein phosphatase 6 (Homo sapiens), sequence (Q16828 whole entry, looked up): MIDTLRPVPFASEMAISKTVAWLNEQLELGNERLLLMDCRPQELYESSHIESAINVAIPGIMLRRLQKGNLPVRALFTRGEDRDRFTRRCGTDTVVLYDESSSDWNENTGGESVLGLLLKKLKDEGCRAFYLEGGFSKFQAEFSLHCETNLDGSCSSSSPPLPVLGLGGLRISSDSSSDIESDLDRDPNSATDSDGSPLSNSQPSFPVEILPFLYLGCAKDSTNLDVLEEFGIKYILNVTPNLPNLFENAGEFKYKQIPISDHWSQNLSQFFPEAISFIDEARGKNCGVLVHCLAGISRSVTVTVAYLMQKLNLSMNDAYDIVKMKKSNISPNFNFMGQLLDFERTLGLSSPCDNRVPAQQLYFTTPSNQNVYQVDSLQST
# [5] = target: Voltage-gated potassium channel subunit beta-2 (Rattus norvegicus) (UniProt P62483); assay: inhibitors of rat Kvbeta2 reductase activity – biochemical, NADPH fluorescence, primary screen (AID 622;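 active = fluorescence slope higher than the sample average by over 3 SD, cut at about -0.22 in these data, passing the limit was not always enough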;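 note: slope of raw intensity against log time taken from 70 to 1610 s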); conditions: recombinant KvBeta, 4-cyanobenzaldehyde reduction, at 10 µM, stronger effect = higher value
# Voltage-gated potassium channel subunit beta-2 (Rattus norvegicus), sequence (P62483 whole entry, looked up): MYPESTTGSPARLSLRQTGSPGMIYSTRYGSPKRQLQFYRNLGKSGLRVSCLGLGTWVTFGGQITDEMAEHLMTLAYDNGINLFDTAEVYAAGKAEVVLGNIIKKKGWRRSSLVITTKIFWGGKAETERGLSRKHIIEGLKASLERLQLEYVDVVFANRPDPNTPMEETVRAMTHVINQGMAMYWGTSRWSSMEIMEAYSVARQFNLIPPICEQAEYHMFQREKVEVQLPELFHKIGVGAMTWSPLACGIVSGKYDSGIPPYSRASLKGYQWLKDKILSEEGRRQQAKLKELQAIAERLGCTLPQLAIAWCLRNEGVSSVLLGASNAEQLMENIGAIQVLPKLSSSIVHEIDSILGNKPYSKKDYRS
# [6] = target: Voltage-gated potassium channel subunit beta-2 (Rattus norvegicus) (UniProt P62483); assay: enhancers of rat Kvbeta2 NADPH turnover – biochemical, NADPH fluorescence, primary screen (AID 623;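 active = NADPH fluorescence slope more negative than the mean of all samples by about 3 SD, 99.7% confidence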;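 note: fluorescence intensity change per second fitted from 20 to 320 s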); conditions: Recombinant KvBeta, NADPH fluorescence decrease slope, 10 min; at 10 µM; stronger effect = lower value
# [7] = target: Muscarinic acetylcholine receptor M4 (Homo sapiens) (UniProt P08173); assay: M4-linked GIRK flux change, two-sided – cell-based, HEK293 M4/GIRK, thallium flux, BTC-AM, M4 allosteric agonist project, primary screen (AID 625); conditions: at 10 µM, actives lie on both sides;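 note: thallium influx through GIRK channels coupled to M4 in HEK293 cells with BTC-AM dye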
# Muscarinic acetylcholine receptor M4 (Homo sapiens), sequence (P08173 whole entry, looked up): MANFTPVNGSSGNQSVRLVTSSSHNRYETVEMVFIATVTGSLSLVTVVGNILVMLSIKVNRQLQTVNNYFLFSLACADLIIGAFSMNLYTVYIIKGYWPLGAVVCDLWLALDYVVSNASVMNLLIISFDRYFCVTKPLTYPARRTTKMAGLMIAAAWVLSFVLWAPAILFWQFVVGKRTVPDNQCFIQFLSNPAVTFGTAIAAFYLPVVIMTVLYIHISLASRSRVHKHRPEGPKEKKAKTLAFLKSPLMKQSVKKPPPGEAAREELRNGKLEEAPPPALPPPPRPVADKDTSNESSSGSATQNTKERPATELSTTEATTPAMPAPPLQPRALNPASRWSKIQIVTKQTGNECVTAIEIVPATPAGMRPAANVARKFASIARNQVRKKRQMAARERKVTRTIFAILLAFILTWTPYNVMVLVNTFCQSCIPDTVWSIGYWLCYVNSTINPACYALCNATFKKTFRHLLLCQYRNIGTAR
# Procedure, shortened: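 Material: HEK293 cells with M4 receptor and GIRK channels; Times: cells overnight at 37 °C, BTC-AM loading 1 h, reads 2 min total; Technique: kinetic BTC-AM fluorescence sampled at 1 Hz, 10 s pre-addition baseline; Read-out basis: slope over 15–24 s of trace normalized to starting intensity; Controls: carbachol positive, DMSO negative.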
# [8] = inhibitors of larval lipid processing in zebrafish, primary screen, whole organism, PED6 fluorescence, gall bladder and intestine (AID 686;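 active = a full or partial loss of lipid-probe fluorescence in the fish gall bladder, intestine or both, judged by eye; inactive = no fluorescence loss, or compound toxic to the fish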;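 note: larvae 5 to 7 days old with five fish per well; signal comes from phospholipase A2 cleavage of quenched PED6 carried via bile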); conditions: Zebrafish larvae PED6 lipid processing, fluorescence scoring; screened at 20 µM (by protocol)
# Procedure, shortened: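 Incubation: overnight exposure of larvae to compound plus PED6 / Test system: live zebrafish larvae aged 5-7 days, whole organism / Amount: 5 larvae per well / Read-out basis: visual per-well fluorescence inhibition score / Signal: visual fluorescence microscopy scoring of gall bladder, gut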
# [9] = loss of swimming-algae plug formation – whole organism, Chlamydomonas reinhardtii, WT vs cilia-less mutant, absorbance, 96-well, primary screen (AID 463189;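 active = inhibition at or above 50% relative to wild type and mutant plate controls; inactive = inhibition below 50%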;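 note: 0% = wild type cc124 cells in DMSO and 100% = ciliumless bld1 mutant cells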); conditions: Chlamydomonas reinhardtii gravitaxis, OD600 absorbance, 2 days; at 10 µM; stronger effect = higher value
# [10] = measured here: cell density z-score
# [11] = measured here: nuclear c-Myc green intensity z-score
# [12] = measured here: nuclear pErk red intensity z-score, stronger effect = higher value
SMILES,cell count [1],inhibition [1],inhibition [2],nuclei count [2] [%],"z-score [3, 10]","z-score [3, 11]","z-score [3, 12]",inhibition [4],fluorescence slope [5],NADPH fluorescence slope [6],fluorescence slope [7],outcome [8],inhibition [9]
CC(C)Sc1nnc2n(CCc3ccccc3)c(=O)c3c4c(sc3n12)COC(C)(C)C4,532,-8% (inactive),-61.3% (inactive),139,0.633,-0.0361,-0.58,7.93% (inactive),-0.435 (inactive),-2.4e-05 (inactive),0.00702 (inactive),inactive,19% (inactive)
CCC(NC(=O)Nn1cnnc1)(C(F)(F)F)C(F)(F)F,726,3.1% (inactive),-59.3% (inactive),185,-0.283,-1.06,1.12,1.98% (inactive),-0.49 (inactive),-6.6e-05 (inactive),0.00453 (inactive),inactive,19.5% (inactive)
Cc1cc(=O)oc(C)c1C(=O)NCC(C)NC(=O)c1c(C)cc(=O)oc1C (stereo unspecified),531,3.7% (inactive),32.8% (inactive),164,0.5,-1.12,-0.355,19.8% (inactive),-0.384 (inactive),-5.3e-05 (inactive),0.00562 (inactive),inactive,20.8% (inactive)
COc1ccc(/C(O)=C2/C(=O)C(=O)N(Cc3ccco3)C2c2cccs2)cc1 (stereo unspecified),651,89.9% (active),-68.9% (inactive),157,1.37,-0.407,-1.07,3.42% (inactive),-0.435 (inactive),-4.8e-05 (inactive),0.00532 (inactive),inactive,1.62% (inactive)
CC(NC(=O)OCc1ccccc1)C(=O)OCN1C(=O)c2ccccc2C1=O (stereo unspecified),519,-9.1% (inactive),-64.3% (inactive),130,0.544,-1.4,0.638,-3.97% (inactive),-0.391 (inactive),-4.8e-06 (inactive),0.00711 (inactive),inactive,28% (inactive)
O=C(Cc1ccc(Cl)cc1)Nc1cccc(-c2nnc(-c3ccco3)o2)c1,695,-4% (inactive),32.2% (inactive),162,0.714,1.13,-0.033,7.21% (inactive),-0.476 (inactive),-7.5e-05 (inactive),0.006 (inactive),inactive,5.58% (inactive)
CCCCc1nc(NCC2CCCO2)c(C#N)c2c1COC(C)(C)C2 (stereo unspecified),380,-5.9% (inactive),-69.1% (inactive),135,-0.8,1.32,-1.16,31.4% (inactive),-0.509 (inactive),-7.2e-05 (inactive),0.00404 (inactive),inactive,-8.27% (inactive)
Cc1ccc(N2C(=O)c3sc4nnc(C)c(=O)n4c3C2=O)cc1,637,1.3% (inactive),-129% (inactive),144,0.278,1.58,-1.15,-7.86% (inactive),-0.478 (inactive),-4e-05 (inactive),0.00581 (inactive),inactive,2.4% (inactive)
CN(C)CCOC(=O)Cc1ccc(Cl)cc1,622,-6.2% (inactive),-90.8% (inactive),83.6,1.56,-0.995,-0.341,12.8% (inactive),-0.539 (inactive),-4.8e-05 (inactive),0.00854 (inactive),inactive,35.4% (inactive)
COC(=O)CSc1nc2c(c(=O)n(C)c(=O)n2C)n1CCC(C)C,599,-7% (inactive),-120% (inactive),130,-2.77,3.03,-2.44,3.42% (inactive),-0.394 (inactive),6.8e-06 (inactive),0.00549 (inactive),inactive,-12.3% (inactive)
Cn1c(N)c(C#N)c(C#N)c1-c1ccccc1,625,-10.7% (inactive),-93.2% (inactive),183,-0.336,-0.891,0.762,-2.59% (inactive),-0.339 (inactive),-1.8e-05 (inactive),0.00399 (inactive),inactive,31.5% (inactive)
CC(=O)C1=C(O)C(=O)N(c2ccc(Br)cn2)C1c1ccccc1F (stereo unspecified),545,-2.5% (inactive),-45.7% (inactive),131,1.35,-1.7,-1.31,3.97% (inactive),-0.454 (inactive),-3.5e-05 (inactive),0.00688 (inactive),inactive,1.29% (inactive)
CCSc1nc2sc3c(c2c2nnc(SCC(=O)NCc4ccco4)n12)CCCC3,550,-5.1% (inactive),-12.4% (inactive),178,-0.011,-1.17,-1.17,1.9e-07% (inactive),-0.399 (inactive),-1.1e-05 (inactive),0.00576 (inactive),inactive,9.13% (inactive)
COc1cccc(C(=O)c2sc(NC(C)C)nc2N)c1,637,-11.5% (inactive),61.3% (inactive),158,-0.552,2.2,0.884,-3.95% (inactive),-0.496 (inactive),-7.1e-05 (inactive),0.00607 (inactive),inactive,-1.39% (inactive)
COc1ccc(C2C(C(C)=O)=C(O)C(=O)N2c2nccs2)cc1OC (stereo unspecified),651,-8.9% (inactive),-2.2% (inactive),87.4,-0.646,-0.662,-0.478,-7.67% (inactive),-0.5 (inactive),-0.000231 (inactive),0.00821 (inactive),inactive,-3.88% (inactive)
N#C/C(=C\c1c(N2CCC(C(N)=O)CC2)nc2ccccn2c1=O)S(=O)(=O)c1ccccc1,444,-3.7% (inactive),-112% (inactive),144,1.56,-0.902,-1.07,12.7% (inactive),-0.423 (inactive),-2.9e-05 (inactive),0.00437 (inactive),inactive,4.15% (inactive)
O=C(Nc1nnc(SCc2ccccc2F)s1)c1ccco1,600,-10.3% (inactive),-62.9% (inactive),109,-0.259,-0.419,-0.101,5.35% (inactive),-0.502 (inactive),-5.2e-05 (inactive),0.00604 (inactive),inactive,39.5% (inactive)
Cc1ccc(N(CN2C(=O)C3CC=CCC3C2=O)C(=O)c2ccco2)cc1Cl (stereo unspecified),419,-4.5% (inactive),32.8% (inactive),102,0.823,-0.172,0.302,-7.28% (inactive),-0.453 (inactive),-1.3e-05 (inactive),0.00483 (inactive),inactive,30.1% (inactive)
Cc1ccc(S(=O)(=O)c2cc3c(=O)n4cccc(C)c4nc3n(CC3CCCO3)c2=N)cc1 (stereo unspecified),573,-12.2% (inactive),34.6% (inactive),107,0.122,0.519,-1.24,-8.27% (inactive),-0.456 (inactive),-3.3e-05 (inactive),0.00435 (inactive),inactive,-6.46% (inactive)
CCCOc1cccc(C2/C(=C(/O)c3ccc(F)cc3)C(=O)C(=O)N2CCN(C)C)c1 (stereo unspecified),676,-13.2% (inactive),-51.1% (inactive),132,0.0201,-1.18,-0.732,-2.91% (inactive),-0.478 (inactive),-2.8e-05 (inactive),0.00611 (inactive),inactive,12.9% (inactive)
Nc1c2c(nc3ccccc13)N(C1CCCCC1)CC2,670,21.3% (inactive),7.4% (inactive),98.7,-0.086,0.000792,-0.245,-15.1% (inactive),-0.46 (inactive),-2.9e-05 (inactive),0.00444 (inactive),inactive,62.2% (active)
COc1ccc(C2C=C(c3ccc(C)cc3)Nc3ncnn32)cc1 (stereo unspecified),538,0.8% (inactive),22.6% (inactive),156,-1.85,1.16,0.377,-3.97% (inactive),-0.0165 (inactive),-1.6e-05 (inactive),0.00462 (inactive),inactive,2.98% (inactive)
CCN(CC)CCCN1C(=O)C(=O)/C(=C(/O)c2ccccc2)C1c1cc(OC)ccc1OC (stereo unspecified),414,-1.4% (inactive),-75.8% (inactive),153,-0.00303,-1.03,1.76,1.48% (inactive),-0.469 (inactive),-0.000138 (inactive),0.00498 (inactive),inactive,32.7% (inactive)
Cc1cc(SCCC(=O)O)nc2ccccc12,685,-18.8% (inactive),-36.7% (inactive),201,-0.264,0.626,0.219,5.95% (inactive),-0.488 (inactive),-4.8e-05 (inactive),0.00621 (inactive),inactive,-15.2% (inactive)
CC1(C)Cc2c(C#N)c(N3CCN(C(=O)c4ccco4)CC3)nc(-c3ccco3)c2CS1,639,-0.1% (inactive),-82.6% (inactive),138,-1.4,-0.121,-2.48,-4.27% (inactive),-0.464 (inactive),-6.6e-05 (inactive),0.00584 (inactive),inactive,3.99% (inactive)
COc1cc(S(=O)(=O)N2CCN(c3ccc(F)cc3)CC2)ccc1Cl,609,-2.2% (inactive),-32.9% (inactive),124,-0.486,-0.838,0.956,-7.67% (inactive),-0.449 (inactive),-4.1e-05 (inactive),0.00423 (inactive),inactive,-4.27% (inactive)
Clc1ccc(-n2ncc3c(NCc4cccs4)ncnc32)cc1,615,-9.4% (inactive),-52.5% (inactive),125,0.539,0.108,0.0803,11.4% (inactive),-0.385 (inactive),-2.1e-05 (inactive),0.00704 (inactive),inactive,42.7% (inactive)
